High-throughput results: PubChem BioAssay, several laboratories
IMP-1 inh-1 – blocks Pseudomonas aeruginosa IMP-1 metallo-beta-lactamase; inhibition, % at 5.6 µM; purified IMP-1, nitrocefin hydrolysis, epi-absorbance fluorescence; 290,000 compounds, 0.45% hits; AID 1556;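 active = inhibition above the mean plus 3 SD of all compounds in the same screening run, cut at about 4.5% in these data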
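Assay system: purified IMP-1; Quantity: IMP-1 0.2 nM before substrate addition; Medium: HEPES buffer pH 7.1 with ZnSO4 and Brij 35; Incubation: 15 min enzyme–compound preincubation, then 25 min nitrocefin reaction, 25 °C; Signal: fluorescence quenching readout, ex 480/em 530 nm; Controls: DMSO with and without IMP-1; Repeats: singlicate testing.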
MLLE-PAM2 inh – inhibitors of microRNA-mediated deadenylation, human PABP1 MLLE binding; GST-MLLE / FITC-PAM2 fluorescence polarization; inhibition, % at 20 µM; 360,000 compounds, 0.36% hits; P11940; AID 588489; in the data active = inhibition above about 35%, passing the limit was not always enough
eIF4H inh – inhibitors of RNA binding by human eIF4H; Q15056; eIF4H fluorescence polarization binding assay; inhibition, % at 35 µM; 290,000 compounds, 0.94% hits; AID 2012;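 note: calls also rest on retests at 20 µM and on dose response follow-up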
PABP polyA inh – blocks human PABP binding to poly(A) RNA | fluorescence polarization | AID 2014 | P11940 | 290,000 compounds, 1% hits | calls only at 35 µM;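 note: calls also rest on retests at 20 µM and on dose response follow-up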
VIM-2 inhibitor – blocks Pseudomonas aeruginosa VIM-2 metallo-beta-lactamase; purified VIM-2, nitrocefin hydrolysis, epi-absorbance fluorescence; inhibition, % at 5.6 µM; 290,000 compounds, 0.89% hits;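 active = inhibition above the mean of all tested compounds plus 3 SD, cutoff set per screening run, cut at about 7.5% in these data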;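 note: red hydrolysis product quenches plate fluorescence so inhibitors raise well fluorescence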
IMP-1 inh-2 – blocks IMP-1 metallo-beta-lactamase in VIM-2 selectivity screen; inhibition, % at 5.6 µM; 1,300 tested, under 10 active; shares compounds with VIM-2 inhibitor; AID 1856; purified IMP-1, nitrocefin hydrolysis, epi-absorbance fluorescence
VIM-2 FRET inh – VIM-2 FRET inhibition, artifact counter-screen. shares compounds with VIM-2 inhibitor. purified VIM-2, CCF2 FRET substrate hydrolysis. inhibition, % at 5.6 µM. 1,300 compounds, 23% hits. AID 1857;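 active = inhibition above the mean of all tested compounds plus 3 SD, cut at about 19% in these data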
TEM-1 inh – TEM-1 inhibition, counter-screen for VIM-2 inhibitors. shares compounds with VIM-2 inhibitor. Purified TEM-1, nitrocefin hydrolysis, epi-absorbance fluorescence. inhibition, % at 5.6 µM. 1,300 compounds, 3% hits. AID 1866;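 active = inhibition above that campaign's mean inhibition plus 3 SD, cut at about 0.46% in these data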
Target sequence (P62593 whole entry, looked up): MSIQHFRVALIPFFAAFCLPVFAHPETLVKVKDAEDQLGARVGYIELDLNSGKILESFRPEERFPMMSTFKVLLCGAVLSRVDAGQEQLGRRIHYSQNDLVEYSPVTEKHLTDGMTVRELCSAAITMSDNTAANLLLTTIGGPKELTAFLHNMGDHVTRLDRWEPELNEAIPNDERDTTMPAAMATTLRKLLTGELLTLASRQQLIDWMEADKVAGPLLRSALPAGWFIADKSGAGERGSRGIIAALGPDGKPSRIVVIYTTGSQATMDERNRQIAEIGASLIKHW
VIM-2 inh conf – confirmation of P. aeruginosa VIM-2 metallo-beta-lactamase inhibitors | 1,300 compounds, 96% hits | shares compounds with VIM-2 inhibitor | purified VIM-2, nitrocefin hydrolysis, epi-absorbance | inhibition, % at 5.6 µM;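 active = inhibition of the VIM-2 beta-lactamase enzyme above about 11% from the earlier first-round screen, limit read from the data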
Numbers stand for hits; - = inactive; ? = inconclusive; . = no result given. The list is not random: actives were taken first. Their share in the collection is about 2.2%. Unless noted, the rule behind the calls is not given here.

SMILES | IMP-1 inh-1 | MLLE-PAM2 inh | eIF4H inh | PABP polyA inh | VIM-2 inhibitor | IMP-1 inh-2 | VIM-2 FRET inh | TEM-1 inh | VIM-2 inh conf
Cc1cccn2c(=O)c3cc(C(=O)NC4CCS(=O)(=O)C4)sc3nc12 (stereo not drawn) | - | - | - | - | 15 | - | - | - | 24
COC(=O)c1ccccc1NC(=O)c1nc2nc(C)cc(C(F)F)n2n1 | - | - | - | - | - | . | . | . | .
CCOc1ccc(NC(=S)Nc2cccc3cnccc23)cc1 | - | - | - | - | - | . | . | . | .
COc1ccc(OC)c(-c2oc3ccccc3c(=O)c2O)c1 | - | - | - | - | - | . | . | . | .
Cn1c(C(=O)NCCCN2CCCCCC2)cc2c(=O)n(C)c3ccccc3c21 | - | - | - | - | 22.4 | - | - | - | 28.8
COc1ccc(-c2n[nH]c(=S)n2-c2ccc3c(c2)OCCO3)cc1 | - | - | - | - | 13.4 | - | 34.2 | - | 19.5
O=C(CCn1cnc2ccccc21)N=Nc1c(O)[nH]c2ccccc12 | - | - | - | - | 36 | - | - | - | 53
COCCCNC(=O)c1cc2c(=O)n3cccc(C)c3nc2s1 | - | - | - | - | 18 | - | - | - | 23
C=CCc1c(C)nc(SC)nc1Nc1ccc(C(=O)O)cc1 | - | - | - | - | - | . | . | . | .
Oc1ccccc1CNCCCN1CCOCC1 | - | - | - | - | - | . | . | . | .
CN1C(=O)/C(=C2\SC(=S)N(CCCCCC(=O)O)C2=O)c2ccccc21 | - | - | - | - | - | . | . | . | .
COc1ccc(C(CC(=O)NCc2ccccc2)Sc2n[nH]c(-c3ccc(Cl)cc3)n2)cc1 (stereo not drawn) | - | - | - | - | - | . | . | . | .
CCOC(=O)c1ccccc1NC(=O)COC(=O)CCNS(=O)(=O)c1cccs1 | . | - | . | . | . | . | . | . | .
CCCCc1n[nH]c(=S)n1Cc1ccc(C)cc1 | - | - | - | - | 23.4 | - | 37.3 | - | 25.7
O=C(COc1ccc2c3c(c(=O)oc2c1)CCC3)NCC(O)c1ccccc1 (stereo not drawn) | - | - | - | - | 14 | - | - | - | 23
COCCn1c(N)c(N(Cc2ccccc2)C(=O)c2cc3ccccc3o2)c(=O)[nH]c1=O | - | - | - | - | - | . | . | . | .
C=C1CSc2nc(=O)c3c4c(sc3n21)CCCC4 | - | - | - | - | 14 | - | - | - | 33
Cn1ccnc1SCC(=O)Nc1ccc2nc(SCC(=O)NC3CC3)sc2c1 | - | . | - | - | 13 | - | 36 | - | 25
O=C(O)CN1C(=O)/C(=C\c2cc(Br)ccc2OCc2ccccc2F)SC1=S | - | - | - | - | - | . | . | . | .
CC(NS(=O)(=O)c1ccc(F)cc1)C(=O)Nc1ccc2c(c1)OCCO2 (stereo not drawn) | - | - | - | - | - | . | . | . | .
Cc1ccc(-c2csc3ncn(CC#N)c(=O)c23)cc1 | - | - | - | - | - | . | . | . | .
COc1ccc(-n2nnnc2SCC(=O)NC2CCS(=O)(=O)C2)cc1 (stereo not drawn) | . | - | . | . | . | . | . | . | .
S=c1[nH]nc(-c2ccc3ccccc3n2)n1-c1ccc2c(c1)OCCO2 | - | - | - | - | 19.6 | - | 37.7 | - | 21.6
O=C1C=CC(=O)N1c1ccccn1 | . | - | . | . | . | . | . | . | .
Cc1nc(N2CCCC2)c2ccsc2n1 | - | - | - | - | 13.8 | - | - | - | 14.8
SMILES | IMP-1 inh-1 | MLLE-PAM2 inh | eIF4H inh | PABP polyA inh | VIM-2 inhibitor | IMP-1 inh-2 | VIM-2 FRET inh | TEM-1 inh | VIM-2 inh conf
CC(NS(=O)(=O)c1ccc2c(c1)C(=O)c1cc(S(=O)(=O)NC(C)C(=O)O)ccc1-2)C(=O)O (stereo not drawn) | - | - | - | - | 18 | - | 21 | - | 19
CC(C)c1ccc(-n2nnnc2SCC(=O)NC2CC2)cc1 | . | - | . | . | . | . | . | . | .
COc1cc(/C=C2\CCCc3c2nc2ccccc2c3C(=O)O)cc(OC)c1O | - | - | - | - | - | . | . | . | .
CCN(C(=O)CSc1nc2nc(C)cc(C)n2n1)C1CCS(=O)(=O)C1 (stereo not drawn) | - | - | - | - | - | . | . | . | .
CC(C)c1ccc(NC2CCCN(C(=O)CCN3CCCCO3)C2)cc1 (stereo not drawn) | - | - | - | - | - | . | . | . | .
Cc1ccc(-c2ccc(/C=N/n3cnnc3)o2)cc1Cl | - | - | - | - | 21.4 | - | - | - | 44.5
CN(C)c1ccc(/C=N/N(CCC(=O)NC(C)(C)C)C2=NS(=O)(=O)c3ccccc32)cc1 | - | - | - | - | 20 | - | - | - | -
Cn1c2ccccc2c2nnc(SCC(=O)Nc3cccc(O)c3)nc21 | - | - | - | - | 20 | - | - | - | 27
CCN(CC(=O)Nc1ccccc1C(F)(F)F)C(=O)c1ccc(=O)n(Cc2ccccc2)n1 | - | - | - | - | - | . | . | . | .
Cn1c2ccccc2c2nnc(SCCN3CCOCC3)nc21 | - | - | - | - | 17 | - | - | - | 23
COc1cc(Oc2nc(C(F)(F)F)nc3ccccc23)ccc1C=O | - | - | - | - | 14 | - | - | - | 24
NC(=O)c1cnn2c(C(F)(F)F)cc(-c3ccc(F)cc3)nc12 | - | - | - | - | 16 | - | - | - | 16
COc1ccc(Nc2nc(C)c3ccccc3n2)cc1 | - | - | - | - | - | . | . | . | .
CCCc1n(CC(O)COCc2ccccc2)c2ccccc2[n+]1C (stereo not drawn) | - | - | - | - | - | . | . | . | .
CN(C)C(=O)CSc1nnc(Cc2ccccc2)n1CC1CCCO1 (stereo not drawn) | - | - | - | - | - | . | . | . | .
CCN(CC)CCSc1nnc2c3ccccc3n(Cc3ccccc3)c2n1 | - | - | - | - | 31.1 | - | - | - | 48.6
CC1=CCC(C(=O)O)(C(=O)N/N=C/c2cccs2)C(c2ccc([N+](=O)[O-])cc2)C1 (stereo not drawn) | - | - | - | - | 31 | - | - | - | -
Cc1c(OC(C)C(=O)NCc2cccnc2)ccc2c3c(c(=O)oc12)CCCC3 (stereo not drawn) | - | - | - | - | 14 | - | - | - | 24
Brc1ccc(CSc2ccc3nnc(-c4ccccn4)n3n2)cc1 | - | - | - | - | 25 | - | - | - | 52
O=C(NC1CCCCCC1)C(=S)N1CCCC1 | - | - | - | - | - | . | . | . | .
Cn1c(SCC(=O)O)nc2sc3c(c2c1=O)CCC3 | - | - | - | - | 13.9 | - | 30.1 | - | 21.8
CNC(=S)Nc1cccc(-c2cnc3ccccc3n2)c1 | - | - | - | - | 13.9 | - | - | - | 9.1
Cc1ccc(S(=O)(=O)NNc2c3ccccc3nc3ccc(Cl)cc23)cc1 | . | - | . | . | . | . | . | . | .
Clc1ccc2nc(N3CCNCC3)nc(-c3ccccc3)c2c1 | - | - | - | - | 12.2 | - | - | - | 17.4
